In ChEMBL document CHEMBL1143800, “Design and synthesis of new pyranoxanthenones bearing a nitro group or an aminosubstituted side chain on the pyran ring. Evaluation of their growth inhibitory activity in breast cancer cells” (Eur J Med Chem, 2007):

What was measured:
MDA-MB-231 [1] = test: Antiproliferative activity against human MDA-MB-231 cells after 72 hrs; assay type: functional, cell-based; details: MDA-MB-231, 72 h
How it was run: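 MDA-MB-231 (ER-negative) monolayers in EMEM with 10% FBS, L-glutamine, pyruvate, NEAA, insulin at 37 °C, 5% CO2. Seeded 1 × 10⁴ cells/well with serum and dosed 24 h later with compound at 1–100 (DMSO and/or ethanol stocks diluted into medium). After 72 h, 3 h WST-1 read at 450 nm (ref 650). IC50 = concentration halving OD versus untreated controls. Mean ± SD, three independent experiments.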

MDA-MB-231 [2] = test: Antiproliferative activity against human MDA-MB-231 cells at 1 uM after 72 hrs; assay type: functional
How it was run: (§1)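 MDA-MB-231 cells grown in serum-containing EMEM (10% FBS) were plated at 1 × 10⁴ cells/well. 24 h later they were exposed to a single compound level in fresh serum medium, using DMSO/ethanol stocks diluted into the medium. At 72 h, WST-1 was added for 3 h and formazan read at 450 nm (ref 650). Values are % growth inhibition versus controls, averaged ± SD over three experiments, each in triplicate.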

MDA-MB-231 [3] = test: Antiproliferative activity against human MDA-MB-231 cells at 30 uM after 72 hrs; assay type: functional; how it was run: as §1
MDA-MB-231 [4] = test: Antiproliferative activity against human MDA-MB-231 cells at 3 uM after 72 hrs; assay type: functional; how it was run: as §1
MDA-MB-231 [5] = test: Antiproliferative activity against human MDA-MB-231 cells at 10 uM after 72 hrs; assay type: functional; how it was run: as §1
MDA-MB-231 [6] = test: Antiproliferative activity against human MDA-MB-231 cells at 100 uM after 72 hrs; assay type: functional; how it was run: as §1

SMILES | IC50 (MDA-MB-231 [1]) | Activity (MDA-MB-231 [2]) | Activity (MDA-MB-231 [3]) | Activity (MDA-MB-231 [4]) | Activity (MDA-MB-231 [5]) | Activity (MDA-MB-231 [6])
COc1cc2c(c3oc4ccccc4c(=O)c13)CC(NCCN(C)C)C(C)(C)O2 (configuration not stated) | 57 µM | 12% | 15% | 12% | 15% | 74%
CCN(CC)CCNc1cc2c(c3oc4ccccc4c(=O)c13)CC(N)C(C)(C)O2 (configuration not stated) | 62 µM | – | – | – | – | 75%
COc1cc2c(c3oc4ccccc4c(=O)c13)CC(N)C(C)(C)O2 (configuration not stated) | 53 µM | 12% | 15% | 12% | 15% | 74%
CCN(CC)CCNc1cc2c(c3oc4ccccc4c(=O)c13)CC(NCCN(CC)CC)C(C)(C)O2 (configuration not stated) | 73 µM | – | – | – | – | 75%
CCN(CC)CC(=O)NC1Cc2c(cc(OC)c3c(=O)c4ccccc4oc23)OC1(C)C (configuration not stated) | 52 µM | 12% | 15% | 12% | 15% | 74%
CCN(CC)CCNc1cc2c(c3oc4ccccc4c(=O)c13)CC(NC(=O)CN(CC)CC)C(C)(C)O2 (configuration not stated) | 68 µM | – | – | – | – | 75%
CCN(CC)CCNc1cc2c(c3oc4ccccc4c(=O)c13)CC([N+](=O)[O-])C(C)(C)O2 (configuration not stated) | > 100 µM | – | 20% | – | – | 20%
CCN(CC)CCNc1cc2c(c3oc4ccccc4c(=O)c13)C=C([N+](=O)[O-])C(C)(C)O2 | > 100 µM | – | – | – | – | –
CN(C)CCNc1cc2c(c3oc4ccccc4c(=O)c13)CC([N+](=O)[O-])C(C)(C)O2 (configuration not stated) | > 100 µM | 20% | – | 20% | 20% | –

Further lines, with some results ahead:

IC50 (MDA-MB-231 [1]) | SMILES | Activity (MDA-MB-231 [2]) | Activity (MDA-MB-231 [3]) | Activity (MDA-MB-231 [4]) | Activity (MDA-MB-231 [5]) | Activity (MDA-MB-231 [6])
46 µM | CN(C)CCNc1cc2c(c3oc4ccccc4c(=O)c13)CC(NCCN(C)C)C(C)(C)O2 (configuration not stated) | 20% | – | 20% | 20% | –
21 µM | CN(C)CCNc1cc2c(c3oc4ccccc4c(=O)c13)C=C([N+](=O)[O-])C(C)(C)O2 | – | – | – | – | –
38 µM | CN(C)CCNc1cc2c(c3oc4ccccc4c(=O)c13)CC(N)C(C)(C)O2 (configuration not stated) | 20% | – | 20% | 20% | –
51 µM | COc1cc2c(c3oc4ccccc4c(=O)c13)CC(NC(=O)CN(C)C)C(C)(C)O2 (configuration not stated) | 12% | 15% | 12% | 15% | 74%
50 µM | CN(C)CCNc1cc2c(c3oc4ccccc4c(=O)c13)CC(NC(=O)CN(C)C)C(C)(C)O2 (configuration not stated) | 20% | – | 20% | 20% | –
44 µM | CCN(CC)CCNC1Cc2c(cc(OC)c3c(=O)c4ccccc4oc23)OC1(C)C (configuration not stated) | 12% | 15% | 12% | 15% | 74%
